In ChEMBL document CHEMBL1156264, “Synthesis and structure-activity relationships of dimeric peptide antagonists of the human immunoglobulin G-human neonatal Fc receptor (IgG-FcRn) interaction” (J Med Chem, 2010):
Numbered stars: 1 amine (or outer) side, 2 acyl side, 3 side chain; on linkers, the order of the positions; unused ones are H or OH. Bridge positions count the residues as written; N and C are the ends. Square brackets hold non-standard residues; d marks the D form. Peptide text beside a SMILES is read from it. I, II: the chains in the order shown. X1 = O=C(C(=O)[*:2])[C@H](Cc1ccc(O)cc1)N[*:1]; NHCH2CH2N(Me)CH2CO = CN(CCN[*:1])CC(=O)[*:2]; NMeL = CN[C@@H](CC(C)C)C(=O)O; Pen = CC(C)(S)[C@H](N)C(=O)O; X2 = C(CN[*:1])NCCN[*:2]; Sar = CNCC(=O)O

Key:
[1] = biological target: T1, IgG receptor FcRn large subunit p51 (Homo sapiens, UniProt P55899); experiment: Inhibition of IgG binding to soluble human FcRn after 2 hrs by competition ELISA
[2] = biological target: T1, IgG receptor FcRn large subunit p51; experiment: Ratio of RF-Pen-TGHFG-Sar-NMeLeu-YPC IC50 to compound IC50 for soluble human FcRn
[3] = biological target: T1, IgG receptor FcRn large subunit p51; experiment: Binding affinity to soluble human FcRn at pH 6 by surface plasmon resonance assay
Summary of the method: (§1)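 shFcRn was amine-coupled to a CM5 dextran chip, and peptide dilutions were run at pH 6 or pH 7.4 on a Biacore 3000 or T100. The equilibrium response was plotted against concentration and fitted to a steady-state affinity model to give Kd.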

[4] = biological target: T1, IgG receptor FcRn large subunit p51; experiment: Binding affinity to soluble human FcRn at pH 7.4 by surface plasmon resonance assay
Summary of the method: as §1

T1 sequence (P55899 whole entry): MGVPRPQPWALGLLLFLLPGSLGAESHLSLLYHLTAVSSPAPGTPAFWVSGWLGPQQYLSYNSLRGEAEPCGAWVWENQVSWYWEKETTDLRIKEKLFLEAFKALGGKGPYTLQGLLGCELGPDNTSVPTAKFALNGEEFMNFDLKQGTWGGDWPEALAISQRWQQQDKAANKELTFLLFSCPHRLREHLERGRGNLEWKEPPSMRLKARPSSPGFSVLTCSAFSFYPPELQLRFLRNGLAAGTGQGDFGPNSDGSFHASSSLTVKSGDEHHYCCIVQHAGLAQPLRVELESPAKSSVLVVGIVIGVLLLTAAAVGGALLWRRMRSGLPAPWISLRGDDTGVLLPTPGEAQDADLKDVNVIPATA

IC50 [1] [nM]	Ratio IC50 [2]	Kd [3] [nM]	Kd [4] [nM]	SMILES
4.6	110	–	–	CC(C)C[C@H]1C(=O)N[C@@H](Cc2ccc(O)cc2)C(=O)C(=O)N2CCC[C@H]2C(=O)N[C@H](C(N)=O)CSSC(C)(C)[C@H](NC(=O)[C@H](Cc2ccccc2)NC(=O)[C@H](CCCNC(=N)N)NC(=O)C[C@H](C)C(=O)N[C@@H](CCCNC(=N)N)C(=O)N[C@@H](Cc2ccccc2)C(=O)N[C@@H]2C(=O)N[C@@H]([C@@H](C)O)C(=O)NCC(=O)N[C@@H](Cc3c[nH]cn3)C(=O)N[C@@H](Cc3ccccc3)C(=O)NCC(=O)N(C)CC(=O)N(C)[C@@H](CC(C)C)C(=O)N[C@@H](Cc3ccc(O)cc3)C(=O)C(=O)N3CCC[C@H]3C(=O)N[C@H](C(N)=O)CSSC2(C)C)C(=O)N[C@@H]([C@@H](C)O)C(=O)NCC(=O)N[C@@H](Cc2c[nH]cn2)C(=O)N[C@@H](Cc2ccccc2)C(=O)NCC(=O)N(C)CC(=O)N1C
40000	–	5300	37000	CC(=O)N[C@@H](CCC(N)=O)C(=O)N[C@@H](CCCNC(=N)N)C(=O)N[C@@H](Cc1ccccc1)C(=O)N[C@H]1CSSC[C@@H](C(=O)N[C@@H](CC(N)=O)C(=O)NCC(=O)N2CCC[C@H]2C(N)=O)NC(=O)[C@@H]2CCCN2C(=O)C(=O)[C@H](Cc2ccc(O)cc2)NC(=O)[C@H](CC(C)C)NC(=O)CNC(=O)CNC(=O)[C@H](Cc2ccccc2)NC(=O)[C@H](Cc2cnc[nH]2)NC(=O)CNC(=O)[C@H]([C@@H](C)O)NC1=O
37000	–	5900	–	CC(=O)N[C@@H](CCCNC(=N)N)C(=O)N[C@@H](Cc1ccccc1)C(=O)N[C@H]1CSSC[C@@H](C(N)=O)NC(=O)[C@@H]2CCCN2C(=O)C(=O)[C@H](Cc2ccc(O)cc2)NC(=O)[C@H](CC(C)C)NC(=O)CNC(=O)CNC(=O)[C@H](Cc2ccccc2)NC(=O)[C@H](Cc2cnc[nH]2)NC(=O)CNC(=O)[C@H]([C@@H](C)O)NC1=O
1100	–	150	950	CC(=O)N[C@@H](CCCNC(=N)N)C(=O)N[C@@H](Cc1ccccc1)C(=O)N[C@@H]1C(=O)N(C)[C@@H](C)C(=O)NCC(=O)N[C@@H](Cc2cnc[nH]2)C(=O)N[C@@H](Cc2ccccc2)C(=O)N[C@H]2CCCN(CC(=O)N(C)[C@@H](CC(C)C)C(=O)N[C@@H](Cc3ccc(O)cc3)C(=O)C(=O)N3CCC[C@H]3C(=O)N[C@H](C(N)=O)CSSC1(C)C)C2=O
520	–	31	170	CC(=O)N[C@@H](CCCNC(=N)N)C(=O)N[C@@H](Cc1ccccc1)C(=O)N[C@@H]1C(=O)N[C@@H]([C@@H](C)O)C(=O)NCC(=O)N[C@@H](Cc2c[nH]cn2)C(=O)N[C@@H](Cc2ccccc2)C(=O)NCC(=O)N(C)CC(=O)N(C)[C@@H](CC(C)C)C(=O)N[C@@H](Cc2ccc(O)cc2)C(=O)C(=O)N2CCC[C@H]2C(=O)N[C@H](C(N)=O)CSSC1(C)C

Continued, compound first:

SMILES	IC50 [1] [nM]	Ratio IC50 [2]	Kd [3] [nM]	Kd [4] [nM]
CC(C)C[C@H]1C(=O)N[C@@H](Cc2ccc(O)cc2)C(=O)C(=O)N2CCC[C@H]2C(=O)N[C@H](C(N)=O)CSSC(C)(C)[C@H](NC(=O)[C@H](Cc2ccccc2)NC(=O)[C@H](CCCNC(=N)N)NCCNC(=O)CCC(=O)N[C@@H](CCCNC(=N)N)C(=O)N[C@@H](Cc2ccccc2)C(=O)N[C@@H]2C(=O)N[C@@H]([C@@H](C)O)C(=O)NCC(=O)N[C@@H](Cc3c[nH]cn3)C(=O)N[C@@H](Cc3ccccc3)C(=O)NCC(=O)N(C)CC(=O)N(C)[C@@H](CC(C)C)C(=O)N[C@@H](Cc3ccc(O)cc3)C(=O)C(=O)N3CCC[C@H]3C(=O)N[C@H](C(N)=O)CSSC2(C)C)C(=O)N[C@@H]([C@@H](C)O)C(=O)NCC(=O)N[C@@H](Cc2c[nH]cn2)C(=O)N[C@@H](Cc2ccccc2)C(=O)NCC(=O)N(C)CC(=O)N1C	1.6	330	–	–
CC(C)C[C@H]1C(=O)N[C@@H](Cc2ccc(O)cc2)C(=O)C(=O)N2CCC[C@H]2C(=O)N[C@H](C(N)=O)CSSC(C)(C)[C@H](NC(=O)[C@H](Cc2ccccc2)NC(=O)[C@H](CCCNC(=N)N)NC(=O)CCOCCOCCOCCOCCOCCC(=O)N[C@@H](CCCNC(=N)N)C(=O)N[C@@H](Cc2ccccc2)C(=O)N[C@@H]2C(=O)N[C@@H]([C@@H](C)O)C(=O)NCC(=O)N[C@@H](Cc3c[nH]cn3)C(=O)N[C@@H](Cc3ccccc3)C(=O)NCC(=O)N(C)CC(=O)N(C)[C@@H](CC(C)C)C(=O)N[C@@H](Cc3ccc(O)cc3)C(=O)C(=O)N3CCC[C@H]3C(=O)N[C@H](C(N)=O)CSSC2(C)C)C(=O)N[C@@H]([C@@H](C)O)C(=O)NCC(=O)N[C@@H](Cc2c[nH]cn2)C(=O)N[C@@H](Cc2ccccc2)C(=O)NCC(=O)N(C)CC(=O)N1C	–	110	–	–
CC(C)C[C@H]1C(=O)N[C@@H](Cc2ccc(O)cc2)C(=O)C(=O)N2CCC[C@H]2C(=O)N[C@H](C(=O)NCC(=O)NCCNCCNC(=O)CNC(=O)[C@@H]2CSSC(C)(C)[C@H](NC(=O)[C@H](Cc3ccccc3)NC(=O)[C@@H](N)CCCNC(=N)N)C(=O)N[C@@H]([C@@H](C)O)C(=O)NCC(=O)N[C@@H](Cc3c[nH]cn3)C(=O)N[C@@H](Cc3ccccc3)C(=O)NCC(=O)N(C)CC(=O)N(C)[C@@H](CC(C)C)C(=O)N[C@@H](Cc3ccc(O)cc3)C(=O)C(=O)N3CCC[C@H]3C(=O)N2)CSSC(C)(C)[C@H](NC(=O)[C@H](Cc2ccccc2)NC(=O)[C@@H](N)CCCNC(=N)N)C(=O)N[C@@H]([C@@H](C)O)C(=O)NCC(=O)N[C@@H](Cc2c[nH]cn2)C(=O)N[C@@H](Cc2ccccc2)C(=O)NCC(=O)N(C)CC(=O)N1C (I: H-RF[Pen]TGHFG[Sar][NMeL][X1]PCG / II: H-RF[Pen]TGHFG[Sar][NMeL][X1]PCG; disulfide I:3-I:13, II:3-II:13; linker I:C-II:C via X2)	–	120	–	–
CC(C)C[C@H]1C(=O)N[C@@H](Cc2ccc(O)cc2)C(=O)C(=O)N2CCC[C@H]2C(=O)N[C@H](C(N)=O)CSSC(C)(C)[C@H](NC(=O)[C@H](Cc2ccccc2)NC(=O)[C@H](CCCNC(=N)N)NC(=O)CCC(=O)N(C)CCN(C)C(=O)CCC(=O)N[C@@H](CCCNC(=N)N)C(=O)N[C@@H](Cc2ccccc2)C(=O)N[C@@H]2C(=O)N[C@@H]([C@@H](C)O)C(=O)NCC(=O)N[C@@H](Cc3c[nH]cn3)C(=O)N[C@@H](Cc3ccccc3)C(=O)NCC(=O)N(C)CC(=O)N(C)[C@@H](CC(C)C)C(=O)N[C@@H](Cc3ccc(O)cc3)C(=O)C(=O)N3CCC[C@H]3C(=O)N[C@H](C(N)=O)CSSC2(C)C)C(=O)N[C@@H]([C@@H](C)O)C(=O)NCC(=O)N[C@@H](Cc2c[nH]cn2)C(=O)N[C@@H](Cc2ccccc2)C(=O)NCC(=O)N(C)CC(=O)N1C	5.2	100	–	–
CC(C)C[C@H]1C(=O)N[C@@H](Cc2ccc(O)cc2)C(=O)C(=O)N2CCC[C@H]2C(=O)N[C@H](C(N)=O)CSSC(C)(C)[C@H](NC(=O)[C@H](Cc2ccccc2)NC(=O)[C@H](CCCNC(=N)N)NC(=O)CCNC(=O)CCNC(=O)CCNC(=O)CN(C)CCNC(=O)CCC(=O)N[C@@H](CCCNC(=N)N)C(=O)N[C@@H](Cc2ccccc2)C(=O)N[C@@H]2C(=O)N[C@@H]([C@@H](C)O)C(=O)NCC(=O)N[C@@H](Cc3c[nH]cn3)C(=O)N[C@@H](Cc3ccccc3)C(=O)NCC(=O)N(C)CC(=O)N(C)[C@@H](CC(C)C)C(=O)N[C@@H](Cc3ccc(O)cc3)C(=O)C(=O)N3CCC[C@H]3C(=O)N[C@H](C(N)=O)CSSC2(C)C)C(=O)N[C@@H]([C@@H](C)O)C(=O)NCC(=O)N[C@@H](Cc2c[nH]cn2)C(=O)N[C@@H](Cc2ccccc2)C(=O)NCC(=O)N(C)CC(=O)N1C	–	220	–	–
CC(C)C[C@H]1C(=O)N[C@@H](Cc2ccc(O)cc2)C(=O)C(=O)N2CCC[C@H]2C(=O)N[C@H](C(N)=O)CSSC(C)(C)[C@H](NC(=O)[C@H](Cc2ccccc2)NC(=O)[C@H](CCCNC(=N)N)NC(=O)CC[C@H](C)C(=O)N[C@@H](CCCNC(=N)N)C(=O)N[C@@H](Cc2ccccc2)C(=O)N[C@@H]2C(=O)N[C@@H]([C@@H](C)O)C(=O)NCC(=O)N[C@@H](Cc3c[nH]cn3)C(=O)N[C@@H](Cc3ccccc3)C(=O)NCC(=O)N(C)CC(=O)N(C)[C@@H](CC(C)C)C(=O)N[C@@H](Cc3ccc(O)cc3)C(=O)C(=O)N3CCC[C@H]3C(=O)N[C@H](C(N)=O)CSSC2(C)C)C(=O)N[C@@H]([C@@H](C)O)C(=O)NCC(=O)N[C@@H](Cc2c[nH]cn2)C(=O)N[C@@H](Cc2ccccc2)C(=O)NCC(=O)N(C)CC(=O)N1C	5.6	90	–	–
CC(C)C[C@H]1C(=O)N[C@@H](Cc2ccc(O)cc2)C(=O)C(=O)N2CCC[C@H]2C(=O)N[C@H](C(N)=O)CSSC(C)(C)[C@H](NC(=O)[C@H](Cc2ccccc2)NC(=O)[C@H](CCCNC(=N)N)NC(=O)CN(C)CCNC(=O)CNC(=O)[C@@H]2CSSC(C)(C)[C@H](NC(=O)[C@H](Cc3ccccc3)NC(=O)[C@@H](N)CCCNC(=N)N)C(=O)N[C@@H]([C@@H](C)O)C(=O)NCC(=O)N[C@@H](Cc3c[nH]cn3)C(=O)N[C@@H](Cc3ccccc3)C(=O)NCC(=O)N(C)CC(=O)N(C)[C@@H](CC(C)C)C(=O)N[C@@H](Cc3ccc(O)cc3)C(=O)C(=O)N3CCC[C@H]3C(=O)N2)C(=O)N[C@@H]([C@@H](C)O)C(=O)NCC(=O)N[C@@H](Cc2c[nH]cn2)C(=O)N[C@@H](Cc2ccccc2)C(=O)NCC(=O)N(C)CC(=O)N1C (H-RF[Pen]TGHFG[Sar][NMeL][X1]PCG[NHCH2CH2N(Me)CH2CO]RF[Pen]TGHFG[Sar][NMeL][X1]PC-NH2; disulfide 3-13, 18-28)	–	130	–	–
CC(C)C[C@H]1C(=O)N[C@@H](Cc2ccc(O)cc2)C(=O)C(=O)N2CCC[C@H]2C(=O)N[C@H](C(N)=O)CSSC(C)(C)[C@H](NC(=O)[C@H](Cc2ccccc2)NC(=O)[C@H](CCCNC(=N)N)NC(=O)CC(C)(C)CC(=O)N[C@@H](CCCNC(=N)N)C(=O)N[C@@H](Cc2ccccc2)C(=O)N[C@@H]2C(=O)N[C@@H]([C@@H](C)O)C(=O)NCC(=O)N[C@@H](Cc3c[nH]cn3)C(=O)N[C@@H](Cc3ccccc3)C(=O)NCC(=O)N(C)CC(=O)N(C)[C@@H](CC(C)C)C(=O)N[C@@H](Cc3ccc(O)cc3)C(=O)C(=O)N3CCC[C@H]3C(=O)N[C@H](C(N)=O)CSSC2(C)C)C(=O)N[C@@H]([C@@H](C)O)C(=O)NCC(=O)N[C@@H](Cc2c[nH]cn2)C(=O)N[C@@H](Cc2ccccc2)C(=O)NCC(=O)N(C)CC(=O)N1C	–	100	–	–
